Measurements taken from ChEMBL document CHEMBL1122881, “A dipeptide derived from kainic and L-glutamic acids: a selective antagonist of amino acid induced neuroexcitation with anticonvulsant properties” (1985).

Legend:
Type in all cases: functional
Rattus norvegicus [1] = species on record: Rattus norvegicus; experiment: Compound (1 mM) to block the increase in the permeability of the neuronal sodium ions in rat striatum slices by excitatory 0.1 M of Quis qulalic acid; conditions: in the assay text read “0.1 mM” for “0.1 M”
In short: (§1)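 Values are percent of the efflux increase given by the agonist alone (100%), as mean ± standard deviation of at least triplicate experiments. Difference from control was tested by variance analysis.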

Rattus norvegicus [2] = species on record: Rattus norvegicus; experiment: Compound (1 mM) to block the increase in the permeability of the neuronal sodium ions in rat striatum slices by excitatory 0.1 mM of Kainic Acid.; in short: as §1
Mus musculus = species on record: Mus musculus; experiment: Effective dose required to protect mice from picrotoxin-induced seizures
In short: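 CD1 mice of either sex (20–30 g), unanaesthetised, received 5 μL of drug in phosphate-buffered saline pH 7.4, or vehicle, icv (1 mm posterior, 1 mm lateral to bregma, 2.6 mm deep). Picrotoxin 3 mg/kg was given iv in the tail vein 10 min later. Stage 5 seizures were scored over 30 min, with at least 8 mice per group, and ED50 was calculated.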

Rattus norvegicus [3] = species on record: Rattus norvegicus; experiment: Compound (1 mM) to block the increase in the permeability of the neuronal sodium ions in rat striatum slices by excitatory 30 uM of N-methyl-D-aspartic acid; in short: as §1
Rattus norvegicus [4] = species on record: Rattus norvegicus; experiment: Compound (1 mM) to block the increase in the permeability of the neuronal sodium ions in rat striatum slices by excitatory 0.5 mM of L-GLutamic acid.; in short: as §1

## C=C(C)[C@H]1CN[C@H](C(=O)O)[C@H]1CC(=O)NC(CCC(=O)O)C(=O)O (stereo not given in full)
Rattus norvegicus [1]
  Mean response: 69
Rattus norvegicus [2]
  Mean response: 84
Mus musculus
  ED50: 170 nM
Rattus norvegicus [3]
  Mean response: 16
Rattus norvegicus [4]
  Mean response: 90
